Measured values: ChEMBL document CHEMBL1132950, “Synthesis, structure, and antitumor activity of a novel tetranuclear titanium complex” (J Med Chem, 2000)

How the values were obtained:
Mus musculus [1] = assay: In vivo activity expressed as life span value of average treated / untreated AJ mice for 11.6/6 days (SEM value = 1.93); assay type: functional, organism-based
Method in brief: (§1)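 Female AJ mice (20–25 g, 5–8 weeks) received 10^6 TA-3 ascites cells ip. From day 3 they got 0.1 mL ip of liposomal complex (1.5×10^-2 M in Ti complex, 0.9% NaCl), each dose equal to 6.2 mg/kg, daily for 1–5 consecutive days. Groups had 5–7 animals. Survival days are given as treated/untreated.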

Vero [2] = assay: In vitro percentage of live Vero cells after treatment at 500 uM; assay type: functional, cell-based; conditions: Chlorocebus sabaeus
Method in brief: (§2)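 Ti complex encapsulated in DPPC liposomes and diluted in 0.9% NaCl. It was added to monolayer cells grown in L-15 with 5% fetal calf serum, penicillin G and gentamicin at 37 °C and 100% humidity, then incubated 72 h at 37 °C. Cells were trypsinized and stained with 0.4% trypan blue, and live cells were counted in a Neubauer chamber. Viability is treated/control viable cells ×100. Five runs.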

Mus musculus [3] = assay: In vivo activity expressed as life span value of average treated / untreated CF-1 mice for 26/13 days (SEM value = 2); assay type: functional, organism-based
Method in brief: (§3)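 Female CF-1 mice (30–35 g, 5–8 weeks) received 10^6 TA-3 ascites cells ip. Three days later, daily ip injections of 0.1 mL DPPC-liposomal complex (1.5×10^-2 M in Ti complex, in 0.9% NaCl) began, each dose equal to 4.1 mg/kg, given for 1–5 consecutive days. Groups had 5–7 mice. Mean survival days are given as treated/untreated.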

HEp-2 [4] = assay: In vitro percentage of live HEP-2 cells after treatment at 100 uM; assay type: functional, cell-based; conditions: Homo sapiens; method in brief: as §2
Mus musculus [5] = assay: In vivo activity expressed as life span value of average treated / untreated AJ mice for 9.6/6 days (SEM value = 1.55); assay type: functional, organism-based; conditions: in the assay text read “9.3/6 days” for “9.6/6 days”; method in brief: as §1
Mus musculus [6] = assay: In vivo activity expressed as life span value of average treated / untreated CF-1 mice for 25.2/13 days (SEM value = 1.94); assay type: functional, organism-based; method in brief: as §3
Mus musculus [7] = assay: In vivo activity expressed as life span value of average treated / untreated CF-1 mice for 20/13 days (SEM value = 1.54); assay type: functional, organism-based; method in brief: as §3
Mus musculus [8] = assay: In vivo activity expressed as life span value of average treated / untreated CF-1 mice for 25/13 days (SEM value = 1.92); assay type: functional, organism-based; method in brief: as §3
Mus musculus [9] = assay: In vivo activity expressed as life span value of average treated / untreated AJ mice for 17.6/6 days (SEM value = 2.93); assay type: functional, organism-based; method in brief: as §1
Vero [10] = assay: In vitro percentage of live Vero cells after treatment at 8 uM; assay type: functional, cell-based; conditions: Chlorocebus sabaeus; method in brief: as §2
Vero [11] = assay: In vitro percentage of live Vero cells after treatment at 80 uM; assay type: functional, cell-based; conditions: Chlorocebus sabaeus; method in brief: as §2
HEp-2 [12] = assay: In vitro percentage of live HEP-2 cells after treatment at 80 uM; assay type: functional, cell-based; conditions: Homo sapiens; method in brief: as §2
HEp-2 [13] = assay: In vitro percentage of live HEP-2 cells after treatment at 8 uM; assay type: functional, cell-based; conditions: Homo sapiens; method in brief: as §2
HEp-2 [14] = assay: In vitro percentage of live HEP-2 cells after treatment at 500 uM; assay type: functional, cell-based; conditions: Homo sapiens; method in brief: as §2
Mus musculus [15] = assay: In vivo activity expressed as life span value of average treated / untreated AJ mice for 11.3/6 days (SEM value = 1.88); assay type: functional, organism-based; method in brief: as §1
Vero [16] = assay: In vitro percentage of live Vero cells after treatment at 100 uM; assay type: functional, cell-based; conditions: Chlorocebus sabaeus; method in brief: as §2
Mus musculus [17] = assay: In vivo activity expressed as life span value of average treated / untreated AJ mice for 15/6 days (SEM value = 2.54); assay type: functional, organism-based; method in brief: as §1

cyclo-Tetrakis[bis(1-phenyl-3-methyl-4-benzoylpyrazol-5-onato)-mu-oxotitanium(IV)]
T/C (Mus musculus [1]): 193% | viability (Vero [2]): 95.2% | T/C (Mus musculus [3]): 200% | viability (HEp-2 [4]): 40.3% | T/C (Mus musculus [5]): 155% | T/C (Mus musculus [6]): 194% | T/C (Mus musculus [7]): 154% | T/C (Mus musculus [8]): 192% | T/C (Mus musculus [9]): 293% | viability (Vero [10]): 100% | viability (Vero [11]): 98.4% | viability (HEp-2 [12]): 77.4% | viability (HEp-2 [13]): 77.4% | viability (HEp-2 [14]): 30% | T/C (Mus musculus [15]): 188% | viability (Vero [16]): 97.1% | T/C (Mus musculus [17]): 254%
